{"data": "Measured values pooled from the literature", "read-out": "cell growth or viability", "note": "Lines come from different studies, so protocols differ."}
{"SMILES": "O=C(N/N=C/c1c(O)ccc2ccccc12)c1cc(-c2ccc3ccccc3c2)n[nH]1", "cell line": "1205Lu", "assay": "MTS", "conditions": "48 h", "IC50": "5800 nM"}
{"SMILES": "Cc1cc(Nc2ncc(Cl)c(Nc3ccccc3S(=O)(=O)C(C)C)n2)c(OC(C)C)cc1C1CCNCC1", "cell line": "BJ", "conditions": "72 h", "IC50": "2600 nM"}
{"SMILES": "C[C@H]1[C@@H](O)O[C@@H]2O[C@@]3(C)CC[C@H]4[C@H](C)CC[C@@H]1[C@@]24OO3", "cell line": "IOSE-144", "assay": "CCK-8", "conditions": "48 h", "IC50": "> 50000 nM"}
{"SMILES": "Cc1cccc(-n2ncc(Br)c(Br)c2=O)c1", "cell line": "NCI-H2444", "assay": "resazurin", "conditions": "96 h", "IC50": "310 nM"}
{"SMILES": "C[C@@H](Oc1cc(-c2cnn(C3CCNCC3)c2)cnc1N)c1c(Cl)ccc(F)c1Cl", "cell line": "BJ", "conditions": "72 h", "IC50": "2110 nM"}
{"SMILES": "C[C@@H](Oc1cc(-c2cnn(C3CCNCC3)c2)cnc1N)c1c(Cl)ccc(F)c1Cl", "cell line": "SW-1736", "assay": "MTT", "conditions": "72 h", "IC50": "2500 nM"}
{"SMILES": "COc1cc(Nc2nccc(-c3cnn4nc(OC)ccc34)n2)cc(C(F)(F)F)c1", "cell line": "HuTu80", "assay": "ATP luminescence", "IC50": "150 nM"}
{"SMILES": "COc1cccc2c1C(=O)c1c(O)c3c(c(O)c1C2=O)C[C@@](O)(C(=O)CO)C[C@@H]3O[C@H]1C[C@H](N)[C@H](O)[C@H](C)O1", "cell line": "WI-38 VA13", "assay": "MTT", "conditions": "48 h", "IC50": "0.22 µg/mL"}
{"SMILES": "COc1cc2c(Oc3ccc(NC(=O)C4(C(=O)Nc5ccc(F)cc5)CC4)cc3F)ccnc2cc1OCCCN1CCOCC1", "cell line": "BJ", "conditions": "72 h", "IC50": "180 nM"}
{"SMILES": "Oc1ccc(Nc2nc(-c3ccc(Cl)cc3)cs2)cc1", "cell line": "1205Lu", "assay": "MTS", "conditions": "72 h", "IC50": "71800 nM"}
{"SMILES": "C[C@H]1O[C@@H](n2cc(F)c(=O)[nH]c2=O)[C@H](O)[C@@H]1O", "cell line": "IOSE-144", "assay": "CCK-8", "conditions": "48 h", "IC50": "16500 nM"}
